Test results published in ChEMBL document CHEMBL1149634, “1-Acylthiosemicarbazides, 1,2,4-triazole-5(4H)-thiones, 1,3,4-thiadiazoles and hydrazones containing 5-methyl-2-benzoxazolinones: synthesis, analgesic-anti-inflammatory and antimicrobial activities” (2007).
≈ marks a conversion by molar mass, not a printed value.

Key:
[1] = system: Mus musculus; test: Antiinflammatory activity against carrageenan-induced hind paw oedema in mouse assessed as swelling thickness at 50 mg/kg, po after 360 mins; format: functional
Method in brief: (§1)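 Fasted mice (n = 5–6) were dosed orally with the sample in 0.5% CMC/water. One hour later, carrageenan (0.5 mg/25 µl in 154 mM saline) was injected subplantar into the right hind paw. The right-minus-left footpad thickness difference was measured with dial gauge callipers every 90 min over 6 h. Inhibition % is calculated versus vehicle control; mean ± SEM, Student's t test.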

[2] = system: Mus musculus; test: Antiinflammatory activity against carrageenan-induced hind paw oedema in mouse assessed as swelling thickness at 50 mg/kg, po after 270 mins; format: functional; method in brief: as §1
[3] = system: Mus musculus; test: Antiinflammatory activity against carrageenan-induced hind paw oedema in mouse assessed as inhibition of swelling thickness at 200 mg/kg, po after 180 mins; format: functional; settings: 3 h; method in brief: as §1
[4] = system: Mus musculus; test: Analgesic activity in mouse assessed as inhibition of hind paw lick at 100 mg/kg, ip by hot plate test; format: functional; settings: route intraperitoneal
[5] = system: Mus musculus; test: Antiinflammatory activity against carrageenan-induced hind paw oedema in mouse assessed as inhibition of swelling thickness at 200 mg/kg, po after 360 mins; format: functional; settings: 6 h; method in brief: as §1
[6] = system: Enterococcus faecalis; test: Antibacterial activity against Enterococcus faecalis ATCC 29212 after 24 hrs by broth microdilution test; format: functional; settings: ATCC 29212, 24 h
Method in brief: (§2)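 NCCLS broth microdilution in Mueller-Hinton broth with an inoculum of 5 × 10^5 cfu/mL. Compounds were dissolved in DMSO, diluted in sterile water, and tested as twofold dilutions from 512 to 0.5 µg/mL. Plates were incubated at 35 °C for 24 h. MIC is the lowest concentration preventing visible growth.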

[7] = system: Pseudomonas aeruginosa; test: Antibacterial activity against Pseudomonas aeruginosa ATCC 27853 after 24 hrs by broth microdilution test; format: functional; settings: ATCC 27853, 24 h; method in brief: as §2
[8] = system: Pichia kudriavzevii; test: Antifungal activity against Candida krusei ATCC 6258 after 48 hrs by broth microdilution test; format: functional; settings: ATCC 6258, 48 h
Method in brief: (§3)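 Yeasts tested by NCCLS M27-A broth microdilution in RPMI 1640 (with L-glutamine, without sodium bicarbonate) with an inoculum of 0.5–2.5 × 10^3 cfu/mL. Compounds were prepared from DMSO solution diluted in water as twofold dilutions from 512 to 0.5 µg/mL. Plates were incubated at 35 °C for 48 h. MIC is the lowest concentration giving no visible growth.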

[9] = system: Staphylococcus aureus; test: Antibacterial activity against Staphylococcus aureus ATCC 29213 after 24 hrs by broth microdilution test; format: functional; settings: ATCC 29213, 24 h; method in brief: as §2
[10] = system: Mus musculus; test: Toxicity in mouse assessed as ulceration effect at 200 mg/kg; format: functional, organism-based; design: dose 200 mg/kg
Method in brief: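 Mice given 200 mg/kg orally in the carrageenan oedema study were killed under deep ether anaesthesia 6 h after treatment. Stomachs were opened along the greater curvature and examined under a dissecting microscope for lesions or bleeding. Result is expressed as the ratio of ulcerated animals per group.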

[11] = system: Mus musculus; test: Antiinflammatory activity against carrageenan-induced hind paw oedema in mouse assessed as inhibition of swelling thickness at 100 mg/kg, po after 90 mins; format: functional; settings: 1.5 h; method in brief: as §1
[12] = system: Mus musculus; test: Antiinflammatory activity against carrageenan-induced hind paw oedema in mouse assessed as inhibition of swelling thickness at 100 mg/kg, po after 270 mins; format: functional; settings: 4.5 h; method in brief: as §1
[13] = system: Mus musculus; test: Antiinflammatory activity against carrageenan-induced hind paw oedema in mouse assessed as inhibition of swelling thickness at 200 mg/kg, po after 90 mins; format: functional; settings: 1.5 h; method in brief: as §1
[14] = system: Mus musculus; test: Analgesic activity in mouse assessed as inhibition of acetic acid induced-abdominal writhing at 100 mg/kg, ip by Koster test; format: functional; settings: Abdomen, route intraperitoneal
[15] = system: Candida parapsilosis; test: Antifungal activity against Candida parapsilosis ATCC 22019 after 48 hrs by broth microdilution test; format: functional; settings: Lodderomyces parapsilosis, ATCC 22019, 48 h; method in brief: as §3
[16] = system: Mus musculus; test: Antiinflammatory activity against carrageenan-induced hind paw oedema in mouse assessed as swelling thickness at 50 mg/kg, po after 180 mins; format: functional; method in brief: as §1
[17] = system: Mus musculus; test: Antiinflammatory activity against carrageenan-induced hind paw oedema in mouse assessed as swelling thickness at 50 mg/kg, po after 90 mins; format: functional; method in brief: as §1
[18] = system: Escherichia coli; test: Antibacterial activity against Escherichia coli ATCC 25922 after 24 hrs by broth microdilution test; format: functional; settings: ATCC 25922, 24 h; method in brief: as §2
[19] = system: Candida albicans; test: Antifungal activity against Candida albicans ATCC 90028 after 48 hrs by broth microdilution test; format: functional; settings: ATCC 90028, 48 h; method in brief: as §3
[20] = system: Mus musculus; test: Antiinflammatory activity against carrageenan-induced hind paw oedema in mouse assessed as inhibition of swelling thickness at 100 mg/kg, po after 180 mins; format: functional; settings: 3 h; method in brief: as §1
[21] = system: Mus musculus; test: Antiinflammatory activity against carrageenan-induced hind paw oedema in mouse assessed as inhibition of swelling thickness at 100 mg/kg, po after 360 mins; format: functional; settings: 6 h; method in brief: as §1
[22] = system: Mus musculus; test: Antiinflammatory activity against carrageenan-induced hind paw oedema in mouse assessed as inhibition of swelling thickness at 200 mg/kg, po after 270 mins; format: functional; settings: 4.5 h; method in brief: as §1
[23] = system: Mus musculus; test: Antiinflammatory activity against carrageenan-induced hind paw oedema in mouse assessed as swelling thickness at 100 mg/kg, po after 360 mins; format: functional; method in brief: as §1
[24] = system: Mus musculus; test: Antiinflammatory activity against carrageenan-induced hind paw oedema in mouse assessed as swelling thickness at 100 mg/kg, po after 270 mins; format: functional; method in brief: as §1

SMILES | Activity [1] | Activity [2] | inhibition in vivo at 200 mg/kg [3] | inhibition in vivo at 100 mg/kg [4] | inhibition in vivo at 200 mg/kg [5] | MIC [6] | MIC [7] | MIC [8] | MIC [9] | inhibition in vivo at 100 mg/kg [11] | inhibition in vivo at 100 mg/kg [12] | inhibition in vivo at 200 mg/kg [13] | inhibition in vivo at 100 mg/kg [14] | MIC [15] | Activity [16] | Activity [17] | MIC [18] | MIC [19] | inhibition in vivo at 100 mg/kg [20] | inhibition in vivo at 200 mg/kg [22] | also measured
CCNC(=S)NNC(=O)Cn1c(=O)oc2ccc(C)cc21 | 127.8% | 139.1% | 54.6% | 18.1% | 47.2% | 512 µg/mL (≈ 1660 µM) | 512 µg/mL (≈ 1660 µM) | 256 µg/mL (≈ 830 µM) | 256 µg/mL (≈ 830 µM) | 57.1% | 35.6% | 19.4% | 44.4% | 256 µg/mL (≈ 830 µM) | 21.5% | 116.7% | 256 µg/mL (≈ 830 µM) | 256 µg/mL (≈ 830 µM) | 36.3% | 27.8% | Activity [10]: Not toxic; inhibition in vivo at 100 mg/kg [21]: 29.3%
CC1(C)S[C@@H]2[C@H](NC(=O)[C@H](N)c3ccccc3)C(=O)N2[C@H]1C(=O)O [AMPICILLIN] |  |  |  |  |  |  |  |  | 1 µg/mL (≈ 2.86 µM) |  |  |  |  |  |  |  |  |  |  |  | 
OC(Cn1cncn1)(Cn1cncn1)c1ccc(F)cc1F [FLUCONAZOLE] |  |  |  |  |  |  |  | 64 µg/mL (≈ 209 µM) |  |  |  |  |  | 8 µg/mL (≈ 26.1 µM) |  |  |  | 1 µg/mL (≈ 3.27 µM) |  |  | 
Cc1ccc2oc(=O)n(Cc3n[nH]c(=S)n3-c3ccccc3)c2c1 | 147.2% | 157.3% | 47.7% | 13% | 5.5% | 256 µg/mL (≈ 757 µM) | 256 µg/mL (≈ 757 µM) | 128 µg/mL (≈ 378 µM) | 256 µg/mL (≈ 757 µM) | 79.8% | 31.8% | 53.2% | 49.6% | 128 µg/mL (≈ 378 µM) | 115.5% | 122.8% | 256 µg/mL (≈ 757 µM) | 128 µg/mL (≈ 378 µM) | 63.3% | 16.7% | Activity [10]: Not toxic; inhibition in vivo at 100 mg/kg [21]: 27.4%
CCCNC(=S)NNC(=O)Cn1c(=O)oc2ccc(C)cc21 | 176.7% | 188.2% | 25.1% | 18.1% | 6.6% | 512 µg/mL (≈ 1590 µM) | 512 µg/mL (≈ 1590 µM) | 256 µg/mL (≈ 794 µM) | 256 µg/mL (≈ 794 µM) | 79.8% | 13% | 29.1% | 59.7% | 256 µg/mL (≈ 794 µM) | 147.1% | 147.3% | 256 µg/mL (≈ 794 µM) | 256 µg/mL (≈ 794 µM) | 46.1% | 11.1% | Activity [23]: 80.6%
CNC(=S)NNC(=O)Cn1c(=O)oc2ccc(C)cc21 | 188.9% | 187.2% |  | 23.9% | 27.5% | 256 µg/mL (≈ 870 µM) | 128 µg/mL (≈ 435 µM) | 128 µg/mL (≈ 435 µM) | 512 µg/mL (≈ 1740 µM) | 64.7% |  | 58% | 61.7% | 128 µg/mL (≈ 435 µM) | 125.2% | 118.2% | 256 µg/mL (≈ 870 µM) | 128 µg/mL (≈ 435 µM) | 33.8% | 35.2% | Activity [23]: 85.8%; Activity [10]: Not toxic
Cc1ccc2oc(=O)n(CC(=O)NN)c2c1 | 101.1% | 108.4% |  | 42% | 51.6% | 512 µg/mL (≈ 2310 µM) | 256 µg/mL (≈ 1160 µM) | 128 µg/mL (≈ 579 µM) | 256 µg/mL (≈ 1160 µM) | 84.8% | 39.4% | 65.1% | 73.8% | 128 µg/mL (≈ 579 µM) | 88.7% | 92.1% | 256 µg/mL (≈ 1160 µM) | 128 µg/mL (≈ 579 µM) | 70.5% | 54.7% | inhibition in vivo at 100 mg/kg [21]: 27.4%
Cc1ccc2oc(=O)n(CC(=O)N/N=C/c3ccccc3)c2c1 | 115% | 108.8% | 37.8% | 23.9% |  | 512 µg/mL (≈ 1660 µM) | 256 µg/mL (≈ 828 µM) | 128 µg/mL (≈ 414 µM) | 256 µg/mL (≈ 828 µM) | 79.8% |  | 63.5% | 62.5% | 128 µg/mL (≈ 414 µM) | 100.1% | 98.3% | 256 µg/mL (≈ 828 µM) | 128 µg/mL (≈ 414 µM) | 30% | 27.2% | Activity [24]: 95.4%; Activity [23]: 84.5%
Cc1ccc2oc(=O)n(CC(=O)N/N=C/c3ccc(Cl)cc3)c2c1 | 107% | 111.8% | 22.8% | 50.7% | 7.7% | > 512 µg/mL | > 512 µg/mL | 256 µg/mL (≈ 745 µM) | > 512 µg/mL | 64.7% | 5.3% | 17.1% | 62.5% | 256 µg/mL (≈ 745 µM) | 89% | 72.5% | > 512 µg/mL | 128 µg/mL (≈ 372 µM) | 5.1% | 17.2% | inhibition in vivo at 100 mg/kg [21]: 4.3%
